Data reported in ChEMBL document CHEMBL2380254, “Optimization of tocotrienols as antiproliferative and antimigratory leads” (Eur J Med Chem, 2013).

Assays:
COLO 205 = assay: Growth inhibition of human COLO205 cells after 48 hrs by sulforhodamine B assay; assay type: functional; conditions: COLO 205, 48 h
In short: (§1)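 NCI-60 screen: cells in RPMI 1640 with 5% FBS and 2 mM glutamine, 5000–40,000 cells/well, preincubated 24 h. Five concentrations (10-fold dilutions; 100 to 0.001 µM) applied for 48 h at 37 °C. TCA fixation, SRB stain, absorbance at 515 nm. Time-zero plates included; GI50 where 100×(T−T0)/(C−T0)=50.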

[1] = Antiproliferative activity against mouse +SA cells by MTT assay; assay type: functional, cell-based; conditions: +SA cell
In short: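 Mouse +SA mammary epithelial cells in serum-free DMEM/F12 with BSA, transferrin, insulin and EGF. Compounds from DMSO stock conjugated to BSA (overnight, 37 °C); 0–40 µM, final DMSO <0.1%. MTT 0.42 mg/mL for 4 h at 37 °C, isopropanol solubilization, OD 570 nm. Cell number from a standard curve; IC50 by non-linear regression.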

A549 = assay: Growth inhibition of human A549/ATCC cells assessed as cell growth at 10 uM after 48 hrs by sulforhodamine B assay; assay type: functional; conditions: A549, 48 h, read-out: Activity
In short: (§2)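 NCI-60 single-dose screen at 10 µM: cells in RPMI 1640 with 5% FBS, preincubated 24 h, then exposed 48 h at 37 °C. TCA fixation (16% final for suspension cells), SRB staining, absorbance 515 nm. Percent growth relative to time-zero and untreated control plates; negative values indicate cell kill.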

SR [2] = assay: Growth inhibition of human SR cells assessed as cell growth at 10 uM after 48 hrs by sulforhodamine B assay; assay type: functional; conditions: read-out: Activity
In short: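 Suspension line in RPMI 1640 with 5% FBS, single 10 µM dose for 48 h. Settled cells were fixed with TCA (final 16%), then SRB-stained and read at 515 nm. Percent growth was taken versus T0 and control; negative values denote cytotoxicity.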

Malme-3M = assay: Growth inhibition of human MALME-3M cells assessed as cell growth at 10 uM after 48 hrs by sulforhodamine B assay; assay type: functional; conditions: read-out: Activity
In short: (§3)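 Single-dose NCI-60 screen: adherent cells in RPMI 1640 with 5% FBS were exposed to 10 µM for 48 h at 37 °C after a 24 h preincubation. They were fixed in situ with cold TCA (10% final), stained with 0.4% SRB in 1% acetic acid, solubilized in 10 mM Tris base, and read at 515 nm. Percent growth was taken relative to time-zero and control plates.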

SK-OV-3 = assay: Growth inhibition of human SKOV3 cells assessed as cell growth at 10 uM after 48 hrs by sulforhodamine B assay; assay type: functional; conditions: SK-OV-3, 48 h, read-out: Activity
In short: (§4)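 Single-dose NCI-60 test at 10 µM. Cells were grown in RPMI 1640 with 5% FBS and 2 mM L-glutamine, preincubated 24 h, with T0 plates TCA-fixed. Exposure was 48 h at 37 °C, 5% CO2. Cells were fixed with cold TCA (final 10%, 4 °C, 60 min), stained with SRB and read at 515 nm. Percent growth was taken relative to T0 and untreated control; negative values denote cell kill.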

RPMI-8226 = assay: Growth inhibition of human RPMI8226 cells assessed as cell growth at 10 uM after 48 hrs by sulforhodamine B assay; assay type: functional; conditions: RPMI-8226, 48 h, read-out: Activity
In short: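 Single 10 µM dose applied to suspension cells in RPMI 1640 with 5% FBS and 2 mM L-glutamine for 48 h at 37 °C. Settled cells were fixed with 80% TCA (16% final), stained with SRB, and read at 515 nm. Percent growth was calculated against time-zero and untreated control optical densities.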

HT-29 = assay: Growth inhibition of human HT-29 cells assessed as cell growth at 10 uM after 48 hrs by sulforhodamine B assay; assay type: functional; conditions: HT-29, 48 h, read-out: Activity; in short: as §2
SR [3] = assay: Growth inhibition of human SR cells after 48 hrs by sulforhodamine B assay; assay type: functional
In short: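 Suspension leukemia line in RPMI 1640 with 5% FBS and 2 mM L-glutamine, NCI-60 five-dose format ([…]), 48 h at 37 °C. Settled cells were fixed with 80% TCA (final 16%), stained with SRB and read at 515 nm. GI50 is where 100×(T−T0)/(C−T0)=50, with T0 measured at dosing.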

OVCAR-3 = assay: Growth inhibition of human OVCAR3 cells after 48 hrs by sulforhodamine B assay; assay type: functional; conditions: OVCAR-3, 48 h
In short: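 NCI-60 panel cells grown in RPMI 1640 with 5% FBS and 2 mM L-glutamine, seeded at 5000–40,000 cells/well and preincubated 24 h. Five 10-fold dilutions (0.001–100 µM) from DMSO stocks were added for 48 h at 37 °C. Adherent cells were fixed with cold TCA (10% final) for 60 min at 4 °C, stained with 0.4% SRB, and read at 515 nm. GI50 was set where 100×(T−T0)/(C−T0)=50.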

786-0 = assay: Growth inhibition of human 786-0 cells after 48 hrs by sulforhodamine B assay; assay type: functional; conditions: 786-0, 48 h; in short: as §1
SNB-75 = assay: Growth inhibition of human SNB75 cells assessed as cell growth at 10 uM after 48 hrs by sulforhodamine B assay; assay type: functional; conditions: SNB-75, 48 h, read-out: Activity; in short: as §4
OVCAR-4 = assay: Growth inhibition of human OVCAR4 cells assessed as cell growth at 10 uM after 48 hrs by sulforhodamine B assay; assay type: functional; conditions: OVCAR-4, 48 h, read-out: Activity; in short: as §3
[4] = Growth inhibition of human EKVX cells after 48 hrs by sulforhodamine B assay; assay type: functional; in short: as §1
MCF7 = assay: Growth inhibition of human MCF7 cells assessed as cell growth at 10 uM after 48 hrs by sulforhodamine B assay; assay type: functional; conditions: MCF7, 48 h, read-out: Activity; in short: as §3
TK-10 = assay: Growth inhibition of human TK10 cells after 48 hrs by sulforhodamine B assay; assay type: functional; conditions: TK-10, 48 h
In short: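 NCI-60 five-dose screen. Cells were grown in RPMI 1640 with 5% FBS and 2 mM L-glutamine, plated at 5000–40,000 cells/well and incubated 24 h before dosing, with T0 plates TCA-fixed. DMSO stocks were diluted to doses of […] and exposed 48 h at 37 °C, 5% CO2. Cells were fixed with cold TCA (final 10%, 60 min, 4 °C), stained with 0.4% SRB in 1% acetic acid for 10 min, solubilized in 10 mM trizma base and read at 515 nm. GI50 is where 100×(T−T0)/(C−T0)=50.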

LOX IMVI = assay: Growth inhibition of human LOXIMVI cells after 48 hrs by sulforhodamine B assay; assay type: functional; in short: as §1
HCT-15 = assay: Growth inhibition of human HCT15 cells after 48 hrs by sulforhodamine B assay; assay type: functional; conditions: HCT-15, 48 h; in short: as §1
M14 = assay: Growth inhibition of human M14 cells assessed as cell growth at 10 uM after 48 hrs by sulforhodamine B assay; assay type: functional; conditions: M14, 48 h, read-out: Activity; in short: as §2
RXF 393 = assay: Growth inhibition of human RXF393 cells assessed as cell growth at 10 uM after 48 hrs by sulforhodamine B assay; assay type: functional; conditions: RXF 393, 48 h, read-out: Activity; in short: as §3

| SMILES | GI50 (COLO 205) [nM] | IC50 [1] [nM] | growth at 10 µM (A549) [%] | growth at 10 µM (SR [2]) [%] | growth at 10 µM (Malme-3M) [%] | growth at 10 µM (SK-OV-3) [%] | growth at 10 µM (RPMI-8226) [%] | growth at 10 µM (HT-29) [%] | GI50 (SR [3]) [nM] | GI50 (OVCAR-3) [nM] | GI50 (786-0) [nM] | growth at 10 µM (SNB-75) [%] | growth at 10 µM (OVCAR-4) [%] | GI50 [4] [nM] | growth at 10 µM (MCF7) [%] | GI50 (TK-10) [nM] | GI50 (LOX IMVI) [nM] | GI50 (HCT-15) [nM] | growth at 10 µM (M14) [%] | growth at 10 µM (RXF 393) [%] |
| --- | --- | --- | --- | --- | --- | --- | --- | --- | --- | --- | --- | --- | --- | --- | --- | --- | --- | --- | --- | --- |
| CC(C)=CCC/C(C)=C/CC/C(C)=C/CC[C@]1(C)CCc2c3c(cc(C)c2O1)OCN(CCCCCO)C3 | 3390 | 700 | 36.1 | -16.9 | 116 | 96.9 | -16.3 | -34.9 | 4000 | 6710 | 6470 | 74.8 | 43.3 | 6080 | -63.6 | 5980 | 6070 | 6240 | 57.9 |  |
| CC(C)=CCC/C(C)=C/CC/C(C)=C/CC[C@]1(C)CCc2cc(O)c(C)c(C)c2O1 [GAMMA-TOCOTRIENOL] |  |  | 105 | 85.5 | 92.5 |  | 78 | 96.1 |  |  |  | 84.3 | 102 |  | 84.1 |  |  |  | 109 | 84.1 |
| CC(C)=CCC/C(C)=C/CC/C(C)=C/CC[C@]1(C)CCc2c3c(cc(C)c2O1)OCN(CCc1ccc(O)cc1)C3 | 958 | 910 | 76.6 | 1.96 | 95.8 | 69.1 |  | 18.6 | 1370 | 3560 | 6610 | 44.4 | 3.53 | 6130 | -86.3 | 5560 | 2090 | 5870 | 9.79 |  |
| COc1ccc(CCN2COc3c(C)c(C)c4c(c3C2)CC[C@@](C)(CC/C=C(\C)CC/C=C(\C)CCC=C(C)C)O4)cc1OC |  | 1800 | 98.9 | 54.6 | 93.6 | 95.3 | 64.6 | 91.7 |  |  |  | 82.8 | 98.4 |  | 77.5 |  |  |  | 101 |  |
| CC(C)=CCC/C(C)=C/CC/C(C)=C/CC[C@]1(C)CCc2c3c(c(C)c(C)c2O1)OCN(CCCCCCCCCCO)C3 |  | 4400 | 74.9 | 51.9 | 105 |  | 78.8 | 90 |  |  |  | 91.4 | 105 |  | 93.4 |  |  |  | 101 | 83.1 |
| CC(C)=CCC/C(C)=C/CC/C(C)=C/CC[C@]1(C)CCc2c(CNCCc3ccc(O)cc3)c(O)c(C)c(C)c2O1 |  | 2300 | 94.2 | 18.5 | 110 | 102 |  | 95.5 |  |  |  | 68.1 | 91 |  | 36.9 |  |  |  | 102 |  |
| CC(C)=CCC/C(C)=C/CC/C(C)=C/CC[C@]1(C)CCc2c3c(cc(C)c2O1)OCN(CCCCCCCCCCCCO)C3 |  | 2000 | 47.6 | -19.6 | 106 |  | 15.8 | 49.5 |  |  |  | 97.7 | 77.5 |  | 26.3 |  |  |  | 90.9 | 34.4 |
| COc1ccc(CCN2COc3cc(C)c4c(c3C2)CC[C@@](C)(CC/C=C(\C)CC/C=C(\C)CCC=C(C)C)O4)cc1OC | 1790 | 870 | 58.4 | 4.1 | 72.9 | 92.8 | -32.6 | 0.54 | 2300 | 2000 | 1780 | 45.2 | 40.1 | 2690 | -65.7 | 3080 | 1770 | 1930 | -19.5 |  |
| CC(C)=CCC/C(C)=C/CC/C(C)=C/CC[C@]1(C)CCc2c3c(c(C)c(C)c2O1)OCN(CCCCCCCCCCCCO)C3 |  | > 5000 | 86.5 | 67.2 | 101 |  | 87 | 84.4 |  |  |  | 94.6 | 107 |  | 100 |  |  |  | 113 | 92.5 |
| CC(C)=CCC/C(C)=C/CC/C(C)=C/CC[C@]1(C)CCc2c3c(c(C)c(C)c2O1)OCN(CCc1ccc(O)cc1)C3 |  | 1500 | 92.8 | 16.3 | 114 | 105 |  | 84.5 |  |  |  | 69.2 | 81.4 |  | 16.9 |  |  |  | 97.6 |  |
| CC(C)=CCC/C(C)=C/CC/C(C)=C/CC[C@]1(C)CCc2c3c(cc(C)c2O1)OCN(CCCCCCCCCCO)C3 |  | 3600 | 59.9 | 3.3 | 101 |  | 63.2 | 48.3 |  |  |  | 74.5 | 92.1 |  | 59.2 |  |  |  | 94.9 | 52.6 |
| COc1ccc(CCNCc2c(O)c(C)c(C)c3c2CC[C@@](C)(CC/C=C(\C)CC/C=C(\C)CCC=C(C)C)O3)cc1OC |  | 1700 | 91.8 | 7.87 | 120 | 105 |  | 45.8 |  |  |  | 80.5 | 84 |  | 29.3 |  |  |  | 90.4 |  |
